# STAT1 activator: STAT1 signaling activators, primary screen, cell-based, HTS, luciferase reporter; NIH 3T3 STAT1-luciferase reporter, IFN-gamma, luminescence; 100% = IFN-gamma alone, no compound; activation (% of control), % at 5.5 µM; 200,000 compounds, 2.6% hits; AID 932, 2007;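 active means activation above the screen-wide mean activation plus 3 SD, cut at about 130% in these data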;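 further: raw ratio to IFN-gamma control signal so 100% means no change and 0% no light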
# NF-kB expr up: activators of NF-kB expression in neurons, primary screen, cell-based, HTS. AID 1239, 2008. 190,000 compounds, 1.6% hits. fold change at 12.5 µM. human neuronal cells, NF-kB reporter expression; stronger effect = higher value; in the data active means fold change above about 3.3
# STAT3 inh-1: IL-6 driven STAT3 reporter inhibitors, primary screen, U3A cells, luciferase, luminescence, MLSCN library; IL-6 STAT3-luciferase reporter; host cell line lacks STAT1; inhibition, % at 5.5 µM; AID 862, 2007; 190,000 compounds, 0.89% hits;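 active means inhibition above the mean inhibition across all screened compounds plus 3 SD, cut at about 44% in these data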;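 further: 0% = DMSO only wells and 100% = 100 µM nifuroxazide control wells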
# APP 5'UTR act: activators of APP 5'UTR luciferase reporter, primary screen, SH-SY5Y cells; AID 1276, 2008; SH-SY5Y APP 5'UTR luciferase reporter, luminescence; zero percent = DMSO vehicle wells; 190,000 compounds, 1% hits; activation, % at 2 µM;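 active means activation above a set limit, based on mean plus 3 SD of controls, cut at about 140% in these data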
# STAT3 act: IL-6 driven STAT3 reporter potentiators, primary screen, U3A cells, luciferase, luminescence, MLSCN library | IL-6 STAT3-luciferase reporter; 100% = signal with IL-6 EC80 alone | activation (% of control), % at 5.6 µM | 190,000 compounds, 0.91% hits | AID 871, 2007;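 active means activation above the screen-wide mean of compound activation plus 3 SD, cut at about 130% in these data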;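 further: 0% = background luminescence of wells with medium and substrate only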
#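 Material: STAT3-luciferase reporter U3A cells; Probe or stimulus: IL-6 (33 ng/mL); Incubation: compound pre-incubation 1 h before IL-6, then 6 h stimulation at 37 °C; Technique: luminescence from STAT3-driven luciferase reporter; Evaluation: % activation versus median of IL-6-stimulated wells; Controls: IL-6-only high control.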
# STAT1 blocker: STAT1 signaling inhibitors, primary screen, cell-based, HTS, luciferase reporter | NIH 3T3 STAT1-luciferase reporter, IFN-gamma, luminescence | inhibition, % at 5.5 µM | 200,000 compounds, 0.35% hits | AID 920, 2007;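 active means inhibition above a set limit, the mean inhibition across all tested compounds plus 3 SD, cut at about 34% in these data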;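 further: 0% = IFN-gamma with DMSO and 100% = IFN-gamma with 300 µM nifuroxazide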
# STAT3 inh-2: STAT3 reporter inhibitors, retest of hits, confirmation, U3A cells, luciferase, luminescence | shares compounds with STAT3 inh-1 | IL-6 STAT3 luciferase reporter; cell line lacks STAT1 | 1,200 compounds, 45% hits | inhibition, % at 5.7 µM;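 active means inhibition above the hit cutoff computed for the primary STAT3 screen, cut at about 44% in these data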;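 further: 0% = IL-6 plus DMSO and 100% = IL-6 plus nifuroxazide control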
# NFkB inh STAT3ct: NF-kB reporter inhibitors in human cells, confirmation, counter-screen for STAT3 inhibitor project, cell-based, HEK293T, luciferase, TNF-alpha stimulus. TNF-alpha induced. shares compounds with STAT3 inh-1. 1,200 compounds, 36% hits. inhibition, % at 5.7 µM;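 active means inhibition above the mean of solvent-only control wells plus 3 SD, cutoff set per campaign, cut at about 13% in these data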;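 further: 0% = TNF-alpha with DMSO and 100% = TNF-alpha with MG high control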
# STAT1 inh STAT3c: STAT1 reporter inhibitors, IFN-gamma induced, confirmation, counter-screen for STAT3 inhibitor project, cell-based, NIH 3T3, luciferase luminescence; shares compounds with STAT3 inh-1; NIH 3T3 STAT1-luciferase reporter; inhibition, % at 5.7 µM; 1,200 compounds, 27% hits; AID 1317, 2008;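 active means inhibition above the mean plus 3 SD of solvent-only control wells, limit set per screening run, cut at about 16% in these data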;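 further: 0% = DMSO with IFN-gamma and 100% = nifuroxazide control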
# Starred values were filed as active, the others as inactive; . = no result shown. Rows were chosen to be rich in hits. Some 5.1% of all compounds tested hit in one or more screens of this group.
SMILES,STAT1 activator,NF-kB expr up,STAT3 inh-1,APP 5'UTR act,STAT3 act,STAT1 blocker,STAT3 inh-2,NFkB inh STAT3ct,STAT1 inh STAT3c
COc1ccc(NS(=O)(=O)c2cccc(NC(=O)c3ccc(S(=O)(=O)N4CCCCCC4)cc3)c2)cc1,82,0.51,61*,-22,49,20,69*,23*,25*
O=C(Nc1cccc(S(=O)(=O)N2CCCCC2)c1)c1ccc2c(=O)n3c(nc2c1)CCCCC3,85,0.53,23,-4,83,16,.,.,.
COc1ccc(Nc2nnc(SCC(=O)c3cc(C)n(CC4CCCO4)c3C)s2)cc1 (stereo not given),106,0.96,5,-17,101,-7,.,.,.
Cc1ccc(C(=O)Nc2ccc(Cl)cn2)cc1,123,6.6*,56*,172*,57,-25,13,-16,-107
COc1ccc(OC)c2sc(NC(=O)c3ccc(Br)s3)nc12,101,1.2,3,20,98,0,.,.,.
O=C(NCCc1ccccc1)c1ccc([N+](=O)[O-])cc1,103,4.3*,44*,152*,67,-3,10,-22,-67
CN1CCc2c(sc3c2C(=O)NC(c2ccccc2)N3)C1 (stereo not given),106,0.8,8,-3,100,-7,.,.,.
COCCNC(=O)c1cc(S(=O)(=O)N2CCOCC2)ccc1SCc1cccc(OC)c1OC,97,1.1,8,12,103,3,.,.,.
O=C(CNC(=O)c1cccs1)OCC(=O)c1ccc([N+](=O)[O-])cc1,95,1,-10,2,113,4,.,.,.
CC(C)(C)CC(C)(C)Nc1c(-c2ccc(O)cc2)nc2cnccn12,99,.,8,-10,96,1,.,.,.
COc1ccc(-n2c(C)nc3c(cnn3-c3ccc(Cl)cc3)c2=O)cc1,88,1.1,52*,17,60,13,42,9,8
COc1ccc(/C(N)=N/OC(=O)c2cccc([N+](=O)[O-])c2)cc1OC,100,1.3,15,.,88,-1,.,.,.
COc1cc(C(=O)Oc2ccccc2/C=N/NC(=O)c2ccc(C)c(Cl)c2)cc(OC)c1OC,101,0.92,4,-50,93,-1,.,.,.
CCOc1ccc(NC(=O)N2CCN(c3nc4ccccc4s3)CC2)cc1,77,1.1,55*,3,57,25,39,3,17*
CC(O)[C@@H](C(=O)N1CCNCC1)n1cc(CCCCN)nn1 (stereo not given in full),97,1,.,33,.,5,.,.,.
CCN1/C(=C/c2sc(-c3ccccc3C)c[n+]2C)Sc2ccccc21,71,1.3,91*,-1,21,30,94*,54*,32*
CCN(CC(=O)NC1CCS(=O)(=O)C1)C(=O)/C=C/c1cccs1 (stereo not given),100,0.95,19,9,90,0,.,.,.
COc1ccc(CNc2oc(-c3ccccc3)nc2C#N)cc1,102,0.95,2,-6,99,-2,.,.,.
Cc1ccc(S(=O)(=O)Nc2ccccc2C(=O)Nc2nc(-c3ccc(F)cc3)cs2)cc1,73,0.38,45*,0,63,30,33,18*,26*
CCOC(=O)c1oc2ccc(S(=O)(=O)Nc3ccc4c(c3)n(C)c(=O)n4C)cc2c1C,85,0.49,60*,11,53,16,57*,10,14
CC(=O)NCCN1C(=O)C2C3c4ccccc4C(c4ccccc43)C2C1=O (stereo not given),103,1.1,4,19,100,-4,.,.,.
Cc1ccccc1CNC(=O)CN(c1cccc([N+](=O)[O-])c1)S(C)(=O)=O,95,0.96,0,-3,100,5,.,.,.
COc1ccc(-n2cc(C(=O)c3ccccc3O)cn2)cc1,100,3.9*,65*,236*,50,0,14,12,-102
O=c1[nH]c(CSc2ccccn2)nc2c1oc1ccccc12,82,2.2,71*,94,43,18,18,-8,-62
Cc1ccc2nc(NC(=O)CSCC(=O)OCC(=O)c3ccccc3)sc2c1,89,0.54,51*,-21,58,13,57*,23*,24*
SMILES,STAT1 activator,NF-kB expr up,STAT3 inh-1,APP 5'UTR act,STAT3 act,STAT1 blocker,STAT3 inh-2,NFkB inh STAT3ct,STAT1 inh STAT3c
COc1ccc2oc(C(=O)NCCC(C)C)c(C)c2c1,135*,1,11,139*,93,-41,.,.,.
O=C(Nc1ccc(Cc2ccncc2)cc1)c1ccc(S(=O)(=O)N2CCOCC2)cc1,87,0.51,70*,12,45,14,57*,12,12
COc1ccc(CN(C)Cc2nc(Cc3cccc(F)c3)no2)c2cccnc12,76,0.87,61*,-3,52,25,62*,19*,26*
Clc1c(CSc2nc3ccccc3o2)nc2ccccn12,137*,5.5*,45*,172*,64,-40,2,-22,-94
Cc1nc(-c2ccc(NC(=O)c3ccccc3)cc2)cs1,72,7.5*,71*,184*,41,29,23,-23,-126
CN(C)S(=O)(=O)Oc1cccc(C(=O)Nc2ccccc2Cl)c1,118,1.9,6,39,95,-19,.,.,.
COC(=O)c1ccc(NC(C)=O)cc1O,102,1.7,-1,7,102,-2,.,.,.
C=CCN=C1NN=C(c2cc(C)n(CC=C)c2C)CS1,78,0.25,74*,58,38,25,50*,26*,2
COc1ccc(N=CC2=C(O)c3ccccc3C2=O)cc1,96,1.4,92*,137*,23,15,12,25*,-133
CCNCc1cc(Cl)cc(OC)c1OC(C)C,101,1.1,-2,-2,102,-2,.,.,.
Cn1c(=O)oc2cc(S(=O)(=O)N3CCCC(C(=O)Nc4ccccn4)C3)ccc21 (stereo not given),94,0.98,13,3,93,7,.,.,.
CCCN1CNc2c(c(=O)[nH]c(=S)n2CCc2ccc(OC)c(OC)c2)C1,95,1.1,11,30,94,4,.,.,.

# High-throughput results as filed in PubChem BioAssay.
